The list is not random: actives were taken first. Their share in the collection is about 8.7%.
Cav32 inh: inhibitors of human Cav3.2 T-type calcium channel; O95180; Cav3.2-expressing cells, Fluo-4 calcium fluorescence FDSS; hits give low values; B-score at 10 µM; actives 4% (n = 100,000);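 active = single-dose well whose peak fluorescence ratio is a statistical outlier from its plate by either plate-standardised score or position-corrected B-score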
Pyk2 oligo antag: antagonists of human Pyk2 oligomerization | z-score (the deposit names both 25 µM and 10 µM) | AID 1347419 | Q293 cells, Pyk2 FERM NanoBiT luminescence; hits give low values | actives 0.83% (n = 99,000);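 active = Z-score of -3 or lower, scaled per plate to the spread of control and sample wells; inactive = z-score above -3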;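 note: negative z-score means lost luminescence so less FERM oligomerization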
E coli WT exp: growth inhibitors of E. coli BW25113 wild type; actives 0.15% (n = 98,000); growth inhibition, % at 100 µM; OD600 absorbance;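 active = growth inhibition above about 50% at one test dose, limit read from the data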;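 note: growth measured after 20 h incubation at 37 °C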
PostGolgi ctrl: growth of the yeast control strain, post-Golgi counter-screen; inhibition, % at 10 µM; actives 5% (n = 98,000); efflux-deficient yeast background strain, growth absorbance A615, 16 h
PostGolgi yeast: growth inhibition of a yeast mutant, post-Golgi transport screen; inhibition, % at 10 µM; actives 0.9% (n = 98,000); post-Golgi transport phenotypic cell assay; AID 739;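 note: yeast cells grown in 1536-well plates; yeast grown about 18 h at 30C before absorbance read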
tolC growth inh: blocks growth of E. coli BW25113 tolC mutant. OD615. growth inhibition, % at 10 µM (by protocol). actives 2.2% (n = 65,000);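 active = growth inhibition at or above a cutoff equal to the mean over every tested compound plus 3 SD, cut at about 60% in these data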;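 note: growth measured after 20 h incubation at 37 °C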
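Test system: E. coli BW25113 ΔtolC::kan bacteria | Medium: Kanamycin-containing LB broth (50 µg/mL) | Dosing: One dose of 10 µM final | Times: 20 h incubation with compound, 37 °C | Detection: Optical density read at 615 nm | Read-out basis: Percent growth inhibition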
Starred values were filed as active, the others as inactive; · = no result given. Cut-off read from the data, not from the text of the source, unless noted: active = inhibition above about 30%; inactive = the rest.

SMILES	Cav32 inh	Pyk2 oligo antag	E coli WT exp	PostGolgi ctrl	PostGolgi yeast	tolC growth inh
CCc1nc(SCC(=O)N2CCCc3ccccc32)c2oc3ccccc3c2n1	-2.3	-2.5	-13	37*	11	·
CC(/C=C1\N=C(SCc2ccccc2)SC1=O)=C\c1ccccc1	·	1.6	·	·	·	·
O=C(Nc1cccc(-c2cnc3ccccc3n2)c1)c1ccccc1	1	0.08	0	-1	-8	·
COc1ccc(NC(C)C(=O)Nc2ccc(C(C)(C)C)cc2)cc1Cl (configuration not stated)	-6*	-1.4	0	34*	-5	·
Cc1cc2oc(C(=O)NCc3ccncc3)c(C)c2cc1C	-0.27	·	4	36*	-7	33
COc1ccc(/C=C/C(=O)NCC(=O)N/N=C/c2cc(Br)ccc2OC)cc1	-0.42	-1.6	5	-7	-3	·
CCOC(=O)C1=C(C)NC2=C(C1c1ccc([N+](=O)[O-])cc1)S(=O)(=O)c1ccccc12 (configuration not stated)	-2	-3*	-1	18	1	·
Cc1ccccc1-c1cc(-c2ccccc2O)n[nH]1	-0.43	-0.44	26	52*	0	100*
N/C(=N\c1nc2c(c(=O)[nH]1)CCCC2)Nc1ccccc1Sc1ccccc1	0.37	-1.2	-14	12	1	·
CC1(C(=O)NC2CCCC2)CCC(=O)N1Cc1ccccc1Cl (configuration not stated)	0.44	0.89	5	11	0	·
Cc1c(OCc2ccccc2)c(=O)ccn1Cc1ccc(Cl)cc1	-0.12	0.11	-2	43*	-2	·
Cc1cc(C)cc(OCCCOc2cccc3cccnc23)c1	·	-0.82	2	62*	-4	·
CCSc1nnc([C@@H]2CCCN2C(=O)OC(C)(C)C)o1	1.3	0.86	-3	9	1	-29
Cc1ccc2c3c1C1(C(=O)N3C(C)(C)CC2C)C(C#N)=C(N)Oc2cc(O)ccc21 (configuration not stated)	-8.9*	-1.4	-3	2	-2	97*
O=c1nc2n(c3ccc(Br)cc13)CCS2	0.54	-0.16	·	·	·	·
Cc1ccc2c(CC(=O)OC(C)C(=O)NCc3ccc4c(c3)OCO4)coc2c1 (configuration not stated)	-5.1*	1.2	6	14	-5	22
CCN1C(=O)c2ccccc2S(=O)(=O)c2ccc(C(=O)NCc3cccnc3)cc21	-0.42	·	4	-4	-6	-7
CCCCN1CC(C(=O)NCc2ccc(C)cc2)CC1=O (configuration not stated)	0.58	0.31	7	-2	0	·
C/C(=N\O)c1ccc2c3ccccc3n(C)c2c1	-0.84	-0.7	1	31*	-4	16
CCCc1ccc(-c2cc(C(=O)N/N=C/c3ccc([N+](=O)[O-])o3)c3ccccc3n2)cc1	·	0.02	-5	32*	6	·
COc1cccc(C(c2nnnn2CCc2ccccc2)N2CCN(c3ccccc3)CC2)c1OC (configuration not stated)	-4.2*	-3.3*	-15	21	7	11
CC1=CC(C)(C)N2C(=O)C3(C(C#N)=C(N)Oc4cc(O)ccc43)c3cccc1c32 (configuration not stated)	-6.2*	-2.1	13	3	0	100*
Cc1ccc2oc(=O)n(CC(=O)OC(C)C)c2c1	0.49	0.17	·	·	·	·
CCOc1c(Cl)cc(Cl)cc1CNCCNCCO	0.86	0.93	15	-2	3	·
O=C1c2ccccc2N2C(=O)c3ccccc3C2N1O (configuration not stated)	-0.54	-1.5	3	5	8	-10
SMILES	Cav32 inh	Pyk2 oligo antag	E coli WT exp	PostGolgi ctrl	PostGolgi yeast	tolC growth inh
COc1ccc(OC)c(S(=O)(=O)Nc2ccc(Oc3ccccc3)cc2)c1	-3.3	-3.6*	-5	27	9	·
Cc1cccc(-n2ncc3c(N4CCC(C)CC4)ncnc32)c1	-1	·	-2	45*	44*	94*
Cc1ccc(N(CC(O)Cn2c3ccccc3c3ccccc32)S(C)(=O)=O)c(C)c1 (configuration not stated)	0.39	-0.48	-1	51*	-6	·
Cn1c2c(c3ccccc31)CC/C2=N\O	1.6	1.1	-8	-5	-4	12
Cc1cccc(N2CCN(C(=O)c3cccc(N4C(=O)C5CC=CC(C)C5C4=O)c3)CC2)c1C (configuration not stated)	-3.9	1.1	-13	22	-13	·
Nc1c(N=Nc2cccc(Cl)c2)c(=O)[nH]n1-c1ccccc1	0.033	-0.18	-8	10	-16	·
CCC(=O)Nc1cccc(NC(=O)c2cccc([N+](=O)[O-])c2)c1	-0.28	0.66	-1	12	-3	·
CC1CCN(C(=O)C2CCN(CCCc3ccccc3)CC2)CC1	-4.5*	·	-4	9	12	10
Cc1nc2ccccc2c(=O)n1NC(=O)c1c(O)c2c(n(CC(C)C)c1=O)CCCC2	-11*	-0.82	-15	27	5	60
COc1cccc(-c2nn(-c3ccccc3)cc2C(=O)Nc2nccs2)c1	-5.2*	-3.6*	-23	28	-3	56
CCOC(=O)Cc1csc(NC(=O)CSc2nnnn2-c2ccc(CC)cc2)n1	-5.4*	1.3	-1	8	-2	46
Cc1c(Cl)cccc1N1C(=O)C2ON(c3ccccc3)C(c3cccnc3)C2C1=O (configuration not stated)	-1.8	-0.65	-2	-5	-1	2
O=c1cc(/C=C/c2ccccc2)oc2ccccc12	-1.2	0.95	-9	7	0	·
CC(=O)c1ccccc1OCC(O)CN1CCN(C(c2ccccc2)c2ccccc2)CC1 (configuration not stated)	-7.1*	-1.1	-3	10	13	74*
CCOC(=O)c1cc(-c2ccccc2)nc2c1c(C)nn2-c1ccccn1	-1.7	-2.4	-6	42*	-3	·
CCn1cc(C(=O)Nc2nncs2)c(=O)c2cc(F)c(N3CCN(C(=O)c4ccco4)CC3)cc21	·	·	·	·	·	100*
Cc1oc(C)c2c(=O)ccc3c(c12)OC(N)=C(C#N)C3c1ccc(F)cc1 (configuration not stated)	-3.3*	0.3	24	-5	-1	6
COc1cc(OC)cc(C(=O)Nc2cccc(N3CCCC3)c2)c1	0.062	0.19	-10	8	-3	23
C=CCOC(=O)C1=C[C@H](c2csc3ccccc23)C[C@H](OCc2ccc(CO)cc2)O1	-0.93	·	·	·	·	·
O=c1cc(-c2ccccc2Cl)oc2c(Br)ccc(O)c12	-0.27	·	·	·	·	·
Cc1ccc(S(=O)(=O)Nc2ccc(Br)cc2/C=N/n2cnnc2)cc1	-0.33	-1.3	-5	4	4	21
Cc1ccc(-c2csc3ncnc(SCC(=O)NCc4ccc5c(c4)OCO5)c23)cc1	-2.4	-1.5	-9	43*	4	·
CCC(CC)c1nnc(NC(=O)C2COc3ccccc3O2)s1 (configuration not stated)	-3.9*	-0.33	7	20	-11	·
Cc1ccccc1-n1nc(C)c2cc(C(=O)N3CCN(S(=O)(=O)c4ccc(Cl)cc4)CC3)sc21	-2.8	-0.27	-12	23	-1	·
COc1ccc(C(=O)NC(=S)N(Cc2ccccc2)Cc2ccccc2)cc1	-2.7	-1.4	-3	17	-10	·
Cc1cc(C)c(S(C)(=O)=O)c(Oc2ccc(F)cc2)n1	·	0.24	-1	6	4	·
COc1ccccc1NC(=O)COc1ccc(C(F)(F)F)cc1[N+](=O)[O-]	-1.8	0.33	·	·	·	·

Screening data deposited in PubChem by several laboratories.
